# Laboratory results from ChEMBL document CHEMBL5214999, “Identification and Optimization of a Ligand-Efficient Benzoazepinone Bromodomain and Extra Terminal (BET) Family Acetyl-Lysine Mimetic into the Oral Candidate Quality Molecule I-BET432” (J Med Chem, 2022).
# pIC50, pKd: −log10 of the molar value.
# Tests used:
# [1] = molecular target: T1, Bromodomain-containing protein 4 (Homo sapiens, UniProt O60885); assay: Inhibition of BRD4 BD2 (unknown origin) measured by TR-FRET assay
# [2] = molecular target: T1, Bromodomain-containing protein 4; assay: Inhibition of BRD4 BD1 (unknown origin) measured by TR-FRET assay
# C-C motif chemokine 2 = C-C motif chemokine 2 (Homo sapiens, UniProt P13500); assay: Inhibition of MCP-1 in LPS-stimulated human whole blood incubate for 24 hrs by immuno assay; type: tissue-based
# [3] = Lipophilicity, logD of compound at pH 7.4 by Chromatography; type: physicochemical; details: buffer
# Cytochrome P450 3A4 = Cytochrome P450 3A4 (Homo sapiens, UniProt P08684); assay: Inhibition of CYP3A4 (unknown origin); type: ADME
# [4] = molecular target: Voltage-gated inwardly rectifying potassium channel KCNH2 (Homo sapiens, UniProt Q12809); assay: Inhibition of hERG; type: toxicity
# [5] = Artificial membrane permeability of the compound; type: ADME; details: PAMPA; read-out: permeability
# [6] = Solubility of the compound at pH 6.5 in fast state simulated intestinal fluid incubated for 16 hrs by HPLC analysis; type: physicochemical; details: fasted state simulated intestinal fluid
# [7] = Intrinsic clearance in rat hepatocytes after 60 mins by LC-MS/MS analysis; type: ADME, cell-based, Hepatocyte; details: 1 h
# [8] = Intrinsic clearance in dog hepatocytes incubated upto 45 mins by LC-MS/MS analysis; type: ADME, cell-based, Canis lupus familiaris, Hepatocyte; details: 0.75 h
# [9] = Intrinsic clearance in human hepatocytes measured after 120 mins by LC-MS/MS analysis; type: ADME, cell-based, Hepatocyte; details: 2 h
# [10] = Clearance in Wistar Han rat blood at 3 mg/kg, po or 1 mg/kg, iv measured upto 24 hrs by LC-MS/MS analysis; type: ADME, organism-based; details: whole blood
# Summary of the method: (§1)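 Male Wistar Han rats and beagle dogs were dosed iv as a 1 h infusion in DMSO with 10% (w/v) Kleptose HPB in saline (2%:98% or 5%:95% v/v). Oral doses were given in 1% (w/v) methylcellulose (400 cps) aqueous suspension. Oral values are means of n = 3 and iv values n = 1 unless otherwise noted.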
# [11] = Unbound clearance in Wistar Han rat blood at 3 mg/kg, po or 1 mg/kg, iv measured upto 24 hrs by LC-MS/MS analysis; type: ADME, organism-based; details: in vivo; summary of the method: as §1
# [12] = Volume of distribution at steady state in Wistar Han rat at 3 mg/kg, po or 1 mg/kg, iv measured upto 24 hrs by LC-MS/MS analysis; type: ADME, organism-based; details: in vivo, read-out: Vdss; summary of the method: as §1
# [13] = Unbound volume of distribution at steady state in Wistar Han rat at 3 mg/kg, po or 1 mg/kg, iv measured upto 24 hrs by LC-MS/MS analysis; type: ADME, organism-based; details: in vivo; summary of the method: as §1
# [14] = Half-life in Wistar Han rat at 3 mg/kg, po or 1 mg/kg, iv measured upto 24 hrs by LC-MS/MS analysis; type: ADME, organism-based; details: in vivo; summary of the method: as §1
# [15] = Oral bioavailability in Wistar Han rat at 3 mg/kg measured upto 24 hrs by LC-MS/MS analysis; type: ADME, organism-based; details: in vivo; summary of the method: as §1
# [16] = Oral bioavailability in Beagle dog at 1.5 mg/kg measured upto 24 hrs by LC-MS/MS analysis; type: ADME, organism-based, Canis lupus familiaris; details: in vivo; summary of the method: as §1
# [17] = Clearance in Beagle dog blood at 1.5 mg/kg, po or 0.5 mg/kg, iv measured upto 24 hrs by LC-MS/MS analysis; type: ADME, organism-based, Canis lupus familiaris; details: whole blood; summary of the method: as §1
# [18] = Unbound clearance in Beagle dog blood at 1.5 mg/kg, po or 0.5 mg/kg, iv measured upto 24 hrs by LC-MS/MS analysis; type: ADME, organism-based, Canis lupus familiaris; details: in vivo; summary of the method: as §1
# [19] = Volume of distribution at steady state in Beagle dog at 1.5 mg/kg, po or 0.5 mg/kg, iv measured upto 24 hrs by LC-MS/MS analysis; type: ADME, organism-based, Canis lupus familiaris; details: in vivo, read-out: Vdss; summary of the method: as §1
# [20] = Unbound volume of distribution at steady state in Beagle dog at 1.5 mg/kg, po or 0.5 mg/kg, iv measured upto 24 hrs by LC-MS/MS analysis; type: ADME, organism-based, Canis lupus familiaris; details: in vivo; summary of the method: as §1
# [21] = Half-life in Beagle dog at 1.5 mg/kg, po or 0.5 mg/kg, iv measured upto 24 hrs by LC-MS/MS analysis; type: ADME, organism-based, Canis lupus familiaris; details: in vivo; summary of the method: as §1
# [22] = Stability of compound in simulated gastric fluid assessed as half-life at pH 6 to 10 in presence of hydrogen peroxide; type: ADME
# Summary of the method: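 The compound was held at 40 °C in pH 10 medium, pH 6 medium and simulated gastric fluid, each with and without hydrogen peroxide as oxidant, and degradation was monitored.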
# [23] = molecular target: T2, Transcription intermediary factor 1-alpha (Homo sapiens, UniProt O15164); assay: Binding affinity to human TRIM24 bromodomain by BROMOscan method
# T2 sequence (O15164 whole entry): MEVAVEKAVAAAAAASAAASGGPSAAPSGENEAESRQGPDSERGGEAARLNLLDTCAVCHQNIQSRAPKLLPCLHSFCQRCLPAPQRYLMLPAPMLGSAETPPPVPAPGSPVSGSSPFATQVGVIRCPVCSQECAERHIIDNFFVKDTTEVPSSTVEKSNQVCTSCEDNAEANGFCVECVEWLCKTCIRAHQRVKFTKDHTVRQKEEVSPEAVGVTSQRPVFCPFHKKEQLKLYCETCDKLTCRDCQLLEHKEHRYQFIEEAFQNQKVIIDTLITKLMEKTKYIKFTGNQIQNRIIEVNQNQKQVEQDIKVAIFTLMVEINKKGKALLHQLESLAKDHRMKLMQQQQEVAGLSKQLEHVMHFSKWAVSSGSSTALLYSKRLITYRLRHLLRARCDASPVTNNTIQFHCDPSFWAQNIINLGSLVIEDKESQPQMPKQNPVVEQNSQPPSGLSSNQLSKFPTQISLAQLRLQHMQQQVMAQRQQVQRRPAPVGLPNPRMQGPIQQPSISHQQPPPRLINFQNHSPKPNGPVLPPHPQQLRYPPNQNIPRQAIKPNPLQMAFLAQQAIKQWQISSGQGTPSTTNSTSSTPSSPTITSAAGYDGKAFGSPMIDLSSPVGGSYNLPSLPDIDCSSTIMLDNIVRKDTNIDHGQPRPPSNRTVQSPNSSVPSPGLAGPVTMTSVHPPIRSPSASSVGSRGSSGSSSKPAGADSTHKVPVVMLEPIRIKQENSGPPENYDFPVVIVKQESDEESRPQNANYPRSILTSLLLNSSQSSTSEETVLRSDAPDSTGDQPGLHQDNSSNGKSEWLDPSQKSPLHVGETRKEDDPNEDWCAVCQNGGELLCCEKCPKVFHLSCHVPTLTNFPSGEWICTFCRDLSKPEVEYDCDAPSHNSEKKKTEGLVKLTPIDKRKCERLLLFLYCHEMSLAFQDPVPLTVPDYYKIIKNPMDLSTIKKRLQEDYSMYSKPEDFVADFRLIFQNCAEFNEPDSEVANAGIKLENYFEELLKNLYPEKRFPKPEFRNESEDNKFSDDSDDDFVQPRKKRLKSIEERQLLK
# [24] = Unbound fraction in Wistar Han rat at 3 mg/kg, po or 1 mg/kg, iv measured upto 24 hrs by LC-MS/MS analysis; type: ADME, organism-based; details: in vivo
# [25] = Unbound fraction in Beagle dog at 1.5 mg/kg, po or 0.5 mg/kg, iv measured upto 24 hrs by LC-MS/MS analysis; type: ADME, organism-based, Canis lupus familiaris; details: in vivo
# Sequence of Cytochrome P450 3A4 (P08684 whole entry): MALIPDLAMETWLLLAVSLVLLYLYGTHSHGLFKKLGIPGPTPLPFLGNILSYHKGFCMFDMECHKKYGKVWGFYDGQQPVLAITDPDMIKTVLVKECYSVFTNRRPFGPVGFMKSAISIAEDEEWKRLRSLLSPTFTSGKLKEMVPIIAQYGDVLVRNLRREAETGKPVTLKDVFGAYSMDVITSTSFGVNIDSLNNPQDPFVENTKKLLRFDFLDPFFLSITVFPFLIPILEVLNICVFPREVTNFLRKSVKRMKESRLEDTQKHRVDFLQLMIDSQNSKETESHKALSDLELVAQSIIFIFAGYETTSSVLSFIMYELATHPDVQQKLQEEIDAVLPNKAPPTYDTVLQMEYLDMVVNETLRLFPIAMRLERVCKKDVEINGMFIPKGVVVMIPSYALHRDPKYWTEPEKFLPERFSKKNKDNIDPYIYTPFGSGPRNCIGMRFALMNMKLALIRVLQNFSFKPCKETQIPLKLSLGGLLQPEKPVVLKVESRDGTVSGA
# Sequence of Voltage-gated inwardly rectifying potassium channel KCNH2 (Q12809 whole entry): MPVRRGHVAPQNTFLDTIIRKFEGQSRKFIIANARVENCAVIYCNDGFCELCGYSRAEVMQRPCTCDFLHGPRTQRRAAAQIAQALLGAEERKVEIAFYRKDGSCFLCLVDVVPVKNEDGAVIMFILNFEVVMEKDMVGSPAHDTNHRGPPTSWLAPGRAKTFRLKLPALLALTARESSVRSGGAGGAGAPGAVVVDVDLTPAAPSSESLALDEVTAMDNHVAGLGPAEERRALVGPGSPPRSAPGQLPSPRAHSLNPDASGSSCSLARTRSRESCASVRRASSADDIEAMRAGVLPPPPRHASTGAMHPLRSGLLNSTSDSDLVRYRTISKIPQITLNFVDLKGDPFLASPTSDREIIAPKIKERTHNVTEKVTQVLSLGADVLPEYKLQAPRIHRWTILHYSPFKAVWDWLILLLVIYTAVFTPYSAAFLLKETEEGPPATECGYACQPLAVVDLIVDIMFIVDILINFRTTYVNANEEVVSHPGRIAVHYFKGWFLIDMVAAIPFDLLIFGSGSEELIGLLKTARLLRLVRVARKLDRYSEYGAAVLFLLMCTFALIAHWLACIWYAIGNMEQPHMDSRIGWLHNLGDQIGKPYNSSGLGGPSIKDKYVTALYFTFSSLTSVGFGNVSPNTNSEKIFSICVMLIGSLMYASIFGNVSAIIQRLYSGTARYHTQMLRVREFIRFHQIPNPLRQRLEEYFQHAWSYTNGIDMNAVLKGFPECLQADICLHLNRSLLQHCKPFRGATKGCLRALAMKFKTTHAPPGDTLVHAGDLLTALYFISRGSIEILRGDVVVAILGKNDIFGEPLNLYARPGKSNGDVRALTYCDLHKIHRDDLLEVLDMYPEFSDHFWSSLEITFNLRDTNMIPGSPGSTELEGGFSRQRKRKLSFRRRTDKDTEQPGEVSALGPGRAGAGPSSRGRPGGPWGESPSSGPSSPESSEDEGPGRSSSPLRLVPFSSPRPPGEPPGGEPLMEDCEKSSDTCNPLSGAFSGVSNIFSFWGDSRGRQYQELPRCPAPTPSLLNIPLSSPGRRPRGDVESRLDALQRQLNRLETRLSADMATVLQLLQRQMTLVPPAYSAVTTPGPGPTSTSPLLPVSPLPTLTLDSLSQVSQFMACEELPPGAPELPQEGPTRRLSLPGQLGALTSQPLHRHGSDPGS
# Sequence of C-C motif chemokine 2 (P13500 whole entry): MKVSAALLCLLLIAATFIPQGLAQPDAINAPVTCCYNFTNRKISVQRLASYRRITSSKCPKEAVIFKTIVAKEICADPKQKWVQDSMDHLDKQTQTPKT
smiles,measurement,setting,value
C[C@H]1C(=O)N(C)C=C(c2cnn(C)c2)c2cc([C@@H](O)CO)ccc21,pIC50,[1],7.20
same,pIC50,[2],7.50
same,pIC50,C-C motif chemokine 2,7.40
same,chromatographic logD,[3],1.3
same,pIC50,Cytochrome P450 3A4,< 4.40
same,pIC50,[4],< 4.30
same,Papp,[5],3.1 ×10⁻⁶ cm/s
same,solubility at 16 h,[6],> 1000 µg/mL
same,CLH,[7],< 0.8 mL/min/g
same,CLH,[8],< 0.65 mL/min/g
same,CLH,[9],< 0.45 mL/min/g
same,clearance,[10],26 mL/min/kg
same,CL free,[11],38 mL/min/kg
same,Vd,[12],1.3 L/kg
same,Vduss,[13],1.9 L/kg
same,half-life,[14],0.74 h
same,bioavailability,[15],67%
same,bioavailability,[16],79%
same,clearance,[17],28 mL/min/kg
same,CL free,[18],60 mL/min/kg
same,Vd,[19],2.7 L/kg
same,Vduss,[20],5.7 L/kg
same,half-life,[21],1.4 h
same,half-life,[22],> 1000 h
same,pKd,[23],5.90
same,Fu,[24],0.68
same,Fu,[25],0.47
